Reference: ChEMBL document CHEMBL3120053, “Airborne antituberculosis activity of Eucalyptus citriodora essential oil” (J Nat Prod, 2014)
≈ marks a conversion by molar mass, not a printed value.

test system: not listed separately; assay: Partition coefficient, log K of the compound in n-hexane/methyl tert-butylether/acetonitrile 10:1:10 solvent system by HSCCC/EECCC analysis; type: physicochemical
Outline: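 K values derived from volumetric measurements of the HSCCC run. Fraction collection began 1 h after loading at 4 min (6 mL) per fraction. Elution ran 5 h, then sweep elution and extrusion of the stationary phase for another 5 h, giving 160 TLC-monitored fractions.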

| SMILES | log K |
| --- | --- |
| CC12CCCCC1=CC(=O)CC2 (centres undefined) | 1.55 |
| CC(C)=CCC/C(C)=C/CC/C(C)=C/CC/C(C)=C/CO [GERANYLGERANIOL] | 1.6 |
| CC1=CC[C@H]2C(C)=CC[C@@H](C(C)C)[C@@H]2C1 | 2.98 |
| C[C@H]1CC[C@@H]2[C@H]1[C@@H]1[C@H](CC[C@]2(C)O)C1(C)C | 1.18 |
| C=C1CC[C@@H]2[C@H]([C@H]3[C@H]1CC[C@]3(C)O)C2(C)C [SPATHULENOL] | 1.18 |
| C=C(C)[C@H]1CC[C@H](C)C[C@H]1O (relative stereo) | 0.82 |
| CC(=O)OCCC(C)CCC=C(C)C (centres undefined) [CITRONELLYL ACETATE] | 1.55 |
| CC1=C[C@@H]2[C@@H](CC1)[C@@](C)(O)CC[C@H]2C(C)C [T-CADINOL] | 1.55 |
| CC1(C)C[C@H]2[C@H]1CC[C@]1(C)CCC[C@@]2(O)C1 | 1.6 |
| CC(C)=CCC/C(C)=C/CC/C(C)=C/C=O | 1.79 |
| C=C1CC/C=C(\C)CC[C@@H]2[C@@H]1CC2(C)C [BETA-CARYOPHYLLENE] | 2.98 |
| CC(C)=CCC[C@H](C)CC=O [(-)-CITRONELLAL] | 1.02 |
| C[C@@H]1CC[C@@H](C(C)(C)O)C(O)C1 (some centres undefined) | 0.87 |
| C=C(C)[C@@H]1CC[C@@H](C)C[C@H]1OC(C)=O | 1.55 |
| CC1=CC[C@@H](C(C)(C)O)CC1 [ALPHA-TERPINEOL] | 0.82 |
| C=C1CCC[C@]2(C)CC[C@@H](C(C)(C)O)C[C@@H]12 [BETA-EUDESMOL] | 1.6 |

| SMILES | log K |
| --- | --- |
| C=C(C)[C@@H]1CC[C@@H](C)C[C@H]1O [ISOPULEGOL] | 0.87 |
| C[C@@H]1CC[C@H]2[C@@H]1[C@H]1[C@@H](CC[C@]2(C)O)C1(C)C | 1.55 |
| C=C(C)[C@@H]1CC[C@@]2(C)CCCC(=C)[C@@H]2C1 [BETA-SELINENE] | 1.79 |
| CC1=CCC[C@]2(C)CC[C@@H](C(C)(C)O)C[C@@H]12 | 1.8 |
| C[C@@H]1CC[C@@H]2[C@@H]1[C@H]1[C@@H](CC[C@@]2(C)O)C1(C)C [GLOBULOL] | 1.79 |
| Cc1cc(C(C)(C)C)cc(C(C)(C)C)c1O | 1.79 |
| CC1=C[C@@H]2C(=C(C)CC[C@H]2C(C)C)CC1 [(+)-DELTA-CADINENE] | 2.98 |
| C=CC(C)(O)CCC=C(C)C (centres undefined) [LINALOOL] | 0.74 |
| C=C1CCCC(C)(C)[C@H]2C=C(C)CC[C@@H]12 | 1.6 |
| CC(C)=CCC/C(C)=C/CC/C(C)=C/CO [FARNESOL] | 1.79 |
| C/C1=C\CC(C)(C)/C=C/C[C@@]2(C)O[C@@H]2CC1 | 1.55 |
| CC1=C[C@H]2[C@H](C(C)C)CC[C@@H](C)[C@]2(O)CC1 | 1.8 |
| C=C1CC[C@@H]2[C@H]([C@@H]3[C@H](C)CC[C@H]13)C2(C)C | 2.98 |
| CC(C)=CCCC(C)CCO (centres undefined) [CITRONELLOL] | 0.69 |
| C=C(C)[C@H]1CC[C@@H](C)C[C@H]1O (relative stereo) | 2.98 |

test system: Mycobacterium tuberculosis; assay: Antimicrobial activity against Mycobacterium tuberculosis H37Rv assessed as growth inhibition by gaseous contact assay relative to control; type: functional
Outline: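 Gaseous contact (microatmosphere) assay. Virulent pan-sensitive M.tb H37Rv (ATCC 27294) frozen stocks were diluted so 100 μL gave 200−400 colonies on Middlebrook 7H11 agar, then dried 4−5 h at room temperature. 5 μL of sample in EtOAc (100 mg/mL) went on a filter disk in the inverted lid (≈70 cm3 headspace). Plates were sealed, held at 37 °C, cfu counted at 21 days, and % inhibition calculated.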

| SMILES | growth inhibition (GI) [%] |
| --- | --- |
| CC(C)=CCC[C@H](C)CC=O [(-)-CITRONELLAL] | 18 |
| C=C(C)[C@@H]1CC[C@@H](C)C[C@H]1O [ISOPULEGOL] | 64 |
| CC12CCC(CC1)C(C)(C)O2 [EUCALYPTOL] | 0 |
| CC(C)=CCCC(C)CCO (centres undefined) [CITRONELLOL] | 100 |

test system: Mycobacterium tuberculosis; assay: Antimicrobial activity against Mycobacterium tuberculosis H37Rv by BACTEC radiometric assay; type: functional

| SMILES | MIC [µg/mL] |
| --- | --- |
| CC(C)=CCC/C(C)=C/CO [GERANIOL] | 64 (≈ 415 µM) |
| CC(C)=CCC/C(C)=C/CC/C(C)=C/CO [FARNESOL] | 8 (≈ 36 µM) |
| CC(C)=CCC/C(C)=C\CO [NEROL] | 128 (≈ 830 µM) |
| CC(C)=CCCC(C)CCO (centres undefined) [CITRONELLOL] | 64 (≈ 410 µM) |
